Measurements reported in ChEMBL document CHEMBL1127058, “The synthesis and biochemical pharmacology of enantiomerically pure methylated oxotremorine derivatives” (J Med Chem, 1993).
Several values for one entry are separate records, joined by “and”; a condition that tells them apart may be missing. Equal entries are not always repeated.

Legend:
[1] = molecular target: T1, Muscarinic acetylcholine receptor M2 (Rattus norvegicus, UniProt P10980); experiment: Binding affinity at [3H]QNB radiolabeled muscarinic M2 receptor in rat cortex.; type: tissue-based
T1 sequence (P10980 whole entry): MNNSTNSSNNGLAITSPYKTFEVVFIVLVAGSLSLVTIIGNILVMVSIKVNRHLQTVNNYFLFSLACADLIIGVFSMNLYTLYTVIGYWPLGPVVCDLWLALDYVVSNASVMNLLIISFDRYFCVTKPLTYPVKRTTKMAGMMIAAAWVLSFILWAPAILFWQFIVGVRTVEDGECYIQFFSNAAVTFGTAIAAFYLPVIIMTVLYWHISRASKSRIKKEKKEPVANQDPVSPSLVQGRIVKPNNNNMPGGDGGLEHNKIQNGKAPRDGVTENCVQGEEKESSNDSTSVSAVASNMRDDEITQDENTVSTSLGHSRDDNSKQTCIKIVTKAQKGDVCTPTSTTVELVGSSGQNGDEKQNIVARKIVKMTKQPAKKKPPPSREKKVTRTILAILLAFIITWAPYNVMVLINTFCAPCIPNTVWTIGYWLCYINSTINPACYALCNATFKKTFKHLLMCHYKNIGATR
How it was run: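 Cortex from male Wistar rats homogenized in 10 mM NaKPB pH 7.4, diluted 1:3000 (~0.1 mg protein/2.0 mL).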

[2] = molecular target: T1, Muscarinic acetylcholine receptor M2; experiment: Binding affinity at [3H]CD radiolabeled muscarinic M2 receptor in rat cortex.; type: tissue-based
How it was run: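 Rat cortex (male Wistar, 200–250 g) homogenized in ice-cold 10 mM Na/K phosphate, pH 7.4, diluted 1:300; ~0.75 mg protein per 2.0 mL. [3H]CD 1 nM, 120 min at 25 °C. Filtration onto PEI-soaked GF/B filters, scintillation counting; Ki from one-site competitive fit.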

[3] = molecular target: T2, Muscarinic acetylcholine receptor M1 (Rattus norvegicus, UniProt P08482); experiment: Binding affinity at [3H]PZ radiolabeled muscarinic M1 receptor in rat cortex.; type: tissue-based
T2 sequence (P08482 whole entry): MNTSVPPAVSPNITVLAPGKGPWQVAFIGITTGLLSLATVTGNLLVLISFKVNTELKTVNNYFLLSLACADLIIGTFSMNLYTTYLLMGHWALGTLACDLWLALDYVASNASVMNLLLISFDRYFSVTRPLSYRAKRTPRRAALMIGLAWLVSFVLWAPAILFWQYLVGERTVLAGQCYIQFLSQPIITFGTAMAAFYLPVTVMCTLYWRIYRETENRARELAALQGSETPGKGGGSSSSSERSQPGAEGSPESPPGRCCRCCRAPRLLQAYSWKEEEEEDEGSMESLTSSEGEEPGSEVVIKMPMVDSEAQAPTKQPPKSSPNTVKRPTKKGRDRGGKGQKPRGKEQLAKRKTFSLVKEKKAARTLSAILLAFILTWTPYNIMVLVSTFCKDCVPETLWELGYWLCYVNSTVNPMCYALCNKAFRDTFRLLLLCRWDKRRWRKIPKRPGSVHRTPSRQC
How it was run: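 Male Wistar rat cerebral cortex homogenate in ice-cold 10 mM NaKPB pH 7.4, diluted 1:400 (~0.55 mg protein/2.0 mL). [3H]PZ 0.1 nM, 60 min at 25 °C. Filtered on PEI-treated GF/B, scintillation read; apparent Ki by one-site nonlinear regression; one or two determinations.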

[4] = molecular target: T3, Muscarinic acetylcholine receptor M2 (Rattus norvegicus) (UniProt P10980); experiment: Relative [3H]QNB and [3H]-CD binding to muscarinic M2 receptor
T3 sequence (whole entry): T1 sequence (P10980 whole entry)

[5] = molecular target: T1, Muscarinic acetylcholine receptor M2; experiment: Binding affinity at [3H]QNB radiolabeled muscarinic M2 receptor in rat heart.
How it was run: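 Rat heart (male Wistar) minced and Polytron-homogenized in 10 mM NaKPB pH 7.4, spun 4800g 15 min 4 °C, resuspended, gauze-filtered, diluted 1:750 (0.15–0.2 mg protein/2.0 mL). Filtration, scintillation; one-site Ki.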

[6] = molecular target: T1, Muscarinic acetylcholine receptor M2; experiment: Binding affinity at [3H]QNB and GppNHp radiolabeled muscarinic M2 receptor in rat heart.
How it was run: (§1)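 Washed rat heart membranes (male Wistar; 4800g pellet, 1:750, 0.15–0.2 mg protein/2.0 mL) in 10 mM NaKPB pH 7.4 with Gpp(NH)p 10 μM final. Filter binding, scintillation counting; apparent Ki from one-site fit.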

[7] = molecular target: Muscarinic receptor M1 and M2 (Rattus norvegicus) (UniProt P08482+P10980); experiment: Ratio of [3H]QNB+GppNHp/[3H]-QNB; type: protein assay
[8] = Ratio of [3H]QNB+GppNHp/[3H]-PZ was determined
[9] = Ratio of [3H]QNB+/[3H]-PZ was determined
[10] = molecular target: T1, Muscarinic acetylcholine receptor M2; experiment: Tested for binding affinity to [3H]QNB and GppNHp radiolabeled muscarinic M2 receptor in rat heart; how it was run: as §1

| SMILES | Ki [1] | Ki [2] | Ki [3] | Ratio [4] | Ki [5] | Ki [6] | Ratio [7] | Ratio [8] | Ratio [9] | Ki [10] |
| --- | --- | --- | --- | --- | --- | --- | --- | --- | --- | --- |
| C[N+](C)(C)CC#CCN1CCCC1=O [OXOTREMORINE METHIODIDE] | 0.91 µM | 0.78 nM | 1.2 µM | 1200 | 60 nM | 1.5 µM |  |  |  |  |
| O=C1CCCN1CC#CCN1CCCC1 [OXOTREMORINE] | 0.06 µM | 0.5 nM | 0.12 µM |  | 5 nM | 0.16 µM |  |  |  |  |
| O=C1CCCN1CC#CCN1CCCCC1 | 0.12 µM | 56 nM | 0.13 µM | 2.2 | 70 nM | 0.35 µM | 5 | 2.7 | 0.54 |  |
| C[C@@H]1CCN(CC#CCN(C)C)C1=O | 8.9 µM | 71 nM | 6.8 µM | 125 | 240 nM | 9.3 µM |  |  |  |  |
| C[C@H]1CCN(CC#CCN2CCCC2)C1=O | 2.9 µM | 55 nM | 2.2 µM |  | 110 nM | 3.3 µM | 32 | 1.5 |  |  |
| C[C@H]1CC(=O)N(CC#CCN2CCCC2)C1 | 2.3 µM | 1500 nM | 0.51 µM | 1.6 | 3800 nM | 6 µM |  |  |  |  |
| C[C@H]1CC(=O)N(CC#CCN(C)C)C1 | 150 µM | > 10000 nM | 15 µM |  | > 100000 nM | > 100 µM | > 100 |  |  |  |
| C[C@@H]1CC(=O)N(CC#CCN(C)C)C1 | > 1000 µM | > 10000 nM | > 100 µM |  | > 100000 nM | > 100 µM | > 100 |  |  |  |
| C[C@@H]1CCN(CC#CCN2CCCC2)C1=O | 0.43 µM | 23 nM | 0.25 µM | 19 | 90 nM | 0.43 µM |  |  |  |  |
| CC1CCN(CC#CCN2CCCC2)C1=O (centres undefined) | 0.71 µM | 15 nM | 0.29 µM | 48 | 80 nM | 1.1 µM |  |  |  |  |
| CN(C)CC#CCN1CCCC1=O | 2.9 µM | 6.3 nM | 6.8 µM | 460 | 70 nM | 1.6 µM |  |  |  |  |
| C[C@H]1CC(=O)N(CC#CC[N+](C)(C)C)C1 | > 100 µM | 450 nM | 108 µM |  | 1900 nM |  | 0.23 |  |  | > 100000 nM |
| C[C@@H]1CC(=O)N(CC#CC[N+](C)(C)C)C1 | > 100 µM | 980 nM | > 109 µM |  | 21000 nM | 52 µM | 2.4 | 5.7 |  |  |
| C[C@H]1CCN(CC#CCN(C)C)C1=O | > 100 µM | 630 nM | 1080 µM |  | 21000 nM | 30 µM | 1.4 |  |  |  |
| CC(=O)N(C)C(C)C#CCN1CCCC1 (centres undefined) | 0.08 µM | 4 nM | 0.04 µM | 19.5 | 70 nM |  | 2.5 and 5.1 and 1.8 |  |  | 180 nM |
| C[C@@H]1CC(=O)N(CC#CCN2CCCC2)C1 | 4.7 µM | 2500 nM | 1.3 µM | 1.9 | 13000 nM | 27 µM | 2 | 21 |  |  |
| CC1CCN(CC#CCN(C)C)C1=O (centres undefined) | 22 µM | 260 nM | 212 µM | 85 | 1300 nM | 13 µM |  |  |  |  |
